Values after ≈ are worked out from the molar mass of the structure shown.
Columns and labels:
Assay type in all cases: functional
Klebsiella pneumoniae = experiment: Antibacterial activity against Klebsiella pneumoniae assessed as growth inhibition after 3 to 4 days by serial plate dilution method
Method in brief: (§1)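 Serial dilution in Mueller-Hinton broth adjusted to pH 5.0 with phosphate buffer. Standardized bacterial suspension inoculated, 16-18 h at 37 °C. Agar-well plates also used: compounds in DMSO added to punched wells, DMSO solvent control, triplicate plates held at 37 °C for 3–4 days. MIC taken as lowest concentration with no visible growth. Range tested 1.56–25 µg/mL. Ciprofloxacin standard.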

Staphylococcus aureus = experiment: Antibacterial activity against Staphylococcus aureus ATCC 25923 assessed as growth inhibition after 3 to 4 days by serial plate dilution method; method in brief: as §1
[1] = system: Radical scavenging activity; experiment: Antioxidant activity of the compound assessed as DPPH free radical scavenging activity at 312.5 uM after 60 mins by spectrophotometric analysis relative to control
Method in brief: (§2)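 DPPH• and sample stocks made in DMSO. DPPH• mixed with sample at several concentrations and brought to 4.0 mL in DMSO. Incubated 60 min at 25 °C in the dark, then absorbance read at 517 nm with solvent correction. Scavenging % = (A0−As)/A0×100 against a DPPH-only control. Ascorbic acid standard. Mean ± SD, n = 3.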

Pseudomonas aeruginosa = experiment: Antibacterial activity against Pseudomonas aeruginosa ATCC 27853 assessed as growth inhibition after 3 to 4 days by serial plate dilution method; method in brief: as §1
[2] = system: Radical scavenging activity; experiment: Antioxidant activity of the compound assessed as DPPH free radical scavenging activity at 125 uM after 60 mins by spectrophotometric analysis relative to control; method in brief: as §2
[3] = system: Trichophyton mentagrophytes; experiment: Antifungal activity against Trichophyton mentagrophytes assessed as growth inhibition after 3 to 4 days by serial plate dilution method
Method in brief: (§3)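 Agar of peptone, D-glucose and agar at pH 5.7, lawned with saline spore suspension and dried 1 h at 37 °C. Compounds in DMSO added to punched wells, DMSO solvent control. Triplicate plates held at 37 °C for 3–4 days. […] Ciclopiroxolamine standard.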

Aspergillus flavus = experiment: Antifungal activity against Aspergillus flavus NCIM 524 assessed as growth inhibition after 3 to 4 days by serial plate dilution method; method in brief: as §3
Talaromyces marneffei = experiment: Antifungal activity against Penicillium marneffei assessed as growth inhibition after 3 to 4 days by serial plate dilution method; method in brief: as §3
[4] = system: Radical scavenging activity; experiment: Antioxidant activity of the compound assessed as DPPH free radical scavenging activity at 62.5 uM after 60 mins by spectrophotometric analysis relative to control; method in brief: as §2
[5] = system: Radical scavenging activity; experiment: Antioxidant activity of the compound assessed as DPPH free radical scavenging activity at 250 uM after 60 mins by spectrophotometric analysis relative to control; method in brief: as §2
Escherichia coli = experiment: Antibacterial activity against Escherichia coli ATCC 25922 assessed as growth inhibition after 3 to 4 days by serial plate dilution method; method in brief: as §1
[6] = system: Radical scavenging activity; experiment: Antioxidant activity of the compound assessed as DPPH free radical scavenging activity at 187.5 uM after 60 mins by spectrophotometric analysis relative to control; method in brief: as §2
Aspergillus fumigatus = experiment: Antifungal activity against Aspergillus fumigatus NCIM 902 assessed as growth inhibition after 3 to 4 days by serial plate dilution method; method in brief: as §3

SMILES	MIC (Klebsiella pneumoniae)	MIC (Staphylococcus aureus)	inhibition [1]	MIC (Pseudomonas aeruginosa)	inhibition [2]	MIC [3]	MIC (Aspergillus flavus)	MIC (Talaromyces marneffei)	inhibition [4]	inhibition [5]	MIC (Escherichia coli)	inhibition [6]	MIC (Aspergillus fumigatus)
O=C(O)c1cn(C2CC2)c2cc(N3CCNCC3)c(F)cc2c1=O [CIPROFLOXACIN]	6.25 mg/L (≈ 18.9 µM)	3.12 mg/L (≈ 9.42 µM)	–	–	–	–	–	–	–	–	–	–	–
CCn1c(-c2cccs2)nn(CN2CCN(c3ccccc3)CC2)c1=S	6.25 mg/L (≈ 16.2 µM)	6.25 mg/L (≈ 16.2 µM)	90.2%	12 mg/L (≈ 31.1 µM)	63.1%	3.12 mg/L (≈ 8.09 µM)	3.12 mg/L (≈ 8.09 µM)	6.25 mg/L (≈ 16.2 µM)	52.2%	82.5%	12 mg/L (≈ 31.1 µM)	72.7%	6.25 mg/L (≈ 16.2 µM)
Cc1cc(C2CCCCC2)n(O)c(=O)c1.NCCO [CICLOPIROX OLAMINE]	–	–	–	–	–	3.12 mg/L	3.12 mg/L	6.25 mg/L	–	–	–	–	6.25 mg/L
C=CCn1c(-c2cccs2)nn(CN2CCOCC2)c1=S	6.25 mg/L (≈ 19.4 µM)	3.12 mg/L (≈ 9.68 µM)	95%	6.25 mg/L (≈ 19.4 µM)	71.2%	1.56 mg/L (≈ 4.84 µM)	1.56 mg/L (≈ 4.84 µM)	3.12 mg/L (≈ 9.68 µM)	62.3%	89.9%	6.25 mg/L (≈ 19.4 µM)	83.1%	3.12 mg/L (≈ 9.68 µM)
CCn1c(-c2cccs2)nn(CN2CCN(c3cccc(C(F)(F)F)c3)CC2)c1=S	3.12 mg/L (≈ 6.88 µM)	1.56 mg/L (≈ 3.44 µM)	81.6%	3.12 mg/L (≈ 6.88 µM)	61.1%	3.12 mg/L (≈ 6.88 µM)	3.12 mg/L (≈ 6.88 µM)	6.25 mg/L (≈ 13.8 µM)	52%	80.2%	3.12 mg/L (≈ 6.88 µM)	71.3%	6.25 mg/L (≈ 13.8 µM)
CC1CCN(Cn2nc(-c3cccs3)n(-c3ccccc3)c2=S)CC1	3.12 mg/L (≈ 8.42 µM)	1.56 mg/L (≈ 4.21 µM)	–	3.12 mg/L (≈ 8.42 µM)	51.1%	6.25 mg/L (≈ 16.9 µM)	6.25 mg/L (≈ 16.9 µM)	12 mg/L (≈ 32.4 µM)	44.7%	66.9%	3.12 mg/L (≈ 8.42 µM)	61.1%	12 mg/L (≈ 32.4 µM)
CCCN(CCC)Cn1nc(-c2cccs2)n(-c2ccccc2)c1=S	6.25 mg/L (≈ 16.8 µM)	6.25 mg/L (≈ 16.8 µM)	–	12 mg/L (≈ 32.2 µM)	62.6%	6.25 mg/L (≈ 16.8 µM)	6.25 mg/L (≈ 16.8 µM)	12 mg/L (≈ 32.2 µM)	52.1%	81.4%	12 mg/L (≈ 32.2 µM)	72.1%	12 mg/L (≈ 32.2 µM)
C=CCn1c(-c2cccs2)nn(CN2CCC(C)CC2)c1=S	3.12 mg/L (≈ 9.33 µM)	1.56 mg/L (≈ 4.66 µM)	72.4%	3.12 mg/L (≈ 9.33 µM)	53.5%	6.25 mg/L (≈ 18.7 µM)	6.25 mg/L (≈ 18.7 µM)	12 mg/L (≈ 35.9 µM)	50.1%	69.7%	3.12 mg/L (≈ 9.33 µM)	68.1%	12 mg/L (≈ 35.9 µM)
CCn1c(-c2cccs2)nn(CN2CCN(Cc3ccccc3)CC2)c1=S	6.25 mg/L (≈ 15.6 µM)	6.25 mg/L (≈ 15.6 µM)	90.9%	12 mg/L (≈ 30 µM)	63.2%	3.12 mg/L (≈ 7.81 µM)	3.12 mg/L (≈ 7.81 µM)	6.25 mg/L (≈ 15.6 µM)	53.5%	83.1%	12 mg/L (≈ 30 µM)	74.5%	6.25 mg/L (≈ 15.6 µM)
CCn1c(-c2cccs2)nn(CN2CCOCC2)c1=S	6.25 mg/L (≈ 20.1 µM)	3.12 mg/L (≈ 10 µM)	93.6%	6.25 mg/L (≈ 20.1 µM)	69.8%	1.56 mg/L (≈ 5.02 µM)	1.56 mg/L (≈ 5.02 µM)	3.12 mg/L (≈ 10 µM)	60.4%	88.6%	6.25 mg/L (≈ 20.1 µM)	82.8%	3.12 mg/L (≈ 10 µM)
O=C1O[C@H]([C@@H](O)CO)C(O)=C1O	–	–	91.7%	–	65%	–	–	–	55.1%	85.8%	–	75.2%	–
CCn1c(-c2cccs2)n[nH]c1=S	12 mg/L (≈ 56.8 µM)	12 mg/L (≈ 56.8 µM)	62.1%	12 mg/L (≈ 56.8 µM)	47.1%	12 mg/L (≈ 56.8 µM)	12 mg/L (≈ 56.8 µM)	25 mg/L (≈ 118 µM)	36.4%	53.3%	12 mg/L (≈ 56.8 µM)	49.6%	25 mg/L (≈ 118 µM)
CCn1c(-c2cccs2)nn(CN2CCC(C)CC2)c1=S	3.12 mg/L (≈ 9.67 µM)	1.56 mg/L (≈ 4.84 µM)	71.3%	3.12 mg/L (≈ 9.67 µM)	52.5%	6.25 mg/L (≈ 19.4 µM)	6.25 mg/L (≈ 19.4 µM)	12 mg/L (≈ 37.2 µM)	49.2%	67.6%	3.12 mg/L (≈ 9.67 µM)	65.2%	12 mg/L (≈ 37.2 µM)
C=CCn1c(-c2cccs2)nn(CN2CCN(c3ccccc3)CC2)c1=S	6.25 mg/L (≈ 15.7 µM)	6.25 mg/L (≈ 15.7 µM)	91.6%	12 mg/L (≈ 30.2 µM)	64.4%	3.12 mg/L (≈ 7.85 µM)	3.12 mg/L (≈ 7.85 µM)	6.25 mg/L (≈ 15.7 µM)	54%	84.1%	12 mg/L (≈ 30.2 µM)	75%	6.25 mg/L (≈ 15.7 µM)
S=c1n(CN2CCOCC2)nc(-c2cccs2)n1-c1ccccc1	6.25 mg/L (≈ 17.4 µM)	12 mg/L (≈ 33.5 µM)	–	6.25 mg/L (≈ 17.4 µM)	68.4%	1.56 mg/L (≈ 4.35 µM)	1.56 mg/L (≈ 4.35 µM)	3.12 mg/L (≈ 8.7 µM)	59.1%	87.2%	6.25 mg/L (≈ 17.4 µM)	79.2%	3.12 mg/L (≈ 8.7 µM)
C=CCn1c(-c2cccs2)n[nH]c1=S	25 mg/L (≈ 112 µM)	25 mg/L (≈ 112 µM)	68.8%	12 mg/L (≈ 53.7 µM)	45.2%	12 mg/L (≈ 53.7 µM)	12 mg/L (≈ 53.7 µM)	25 mg/L (≈ 112 µM)	40.7%	55.5%	12 mg/L (≈ 53.7 µM)	47.4%	25 mg/L (≈ 112 µM)
S=c1[nH]nc(-c2cccs2)n1-c1ccccc1	12 mg/L (≈ 46.3 µM)	12 mg/L (≈ 46.3 µM)	65.1%	12 mg/L (≈ 46.3 µM)	45.7%	12 mg/L (≈ 46.3 µM)	12 mg/L (≈ 46.3 µM)	25 mg/L (≈ 96.4 µM)	36.1%	51.2%	12 mg/L (≈ 46.3 µM)	47.9%	25 mg/L (≈ 96.4 µM)
